Data from ChEMBL document CHEMBL1145965, “4-Substituted 4-hydroxycyclohexa-2,5-dien-1-ones with selective activities against colon and renal cancer cell lines” (J Med Chem, 2003).
pIC50: −log10 of the molar value.

Key:
SF-295 = experiment: Concentration of compound that cause 50% cytotoxicity of SF-295 CNS cancer cell line; format: functional; settings: Homo sapiens, read-out: Log LC50 (the source's name) (converted)
Method in brief: (§1)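 NCI 60-cell-line panel screen. Each line was seeded in 96-well plates at a density set by its growth characteristics and incubated drug-free for 24 h. Test agents were then added at five 10-fold dilutions, with a top concentration of 100 μM.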

LOX IMVI = experiment: Concentration of compound that cause 50% cytotoxicity of LOX IMVI melanoma cell line; format: functional; settings: Homo sapiens, read-out: Log LC50 (the source's name) (converted); method in brief: as §1
NCI-H226 = experiment: Concentration of compound that cause 50% cytotoxicity of NCI-H226 non small cell lung cancer cell line; format: functional; settings: Homo sapiens, read-out: Log LC50 (the source's name) (converted); method in brief: as §1
CAKI-1 = experiment: Concentration of compound that cause 50% cytotoxicity of CAKI-1 renal cancer cell line; format: functional; settings: Homo sapiens, read-out: Log LC50 (the source's name) (converted); method in brief: as §1
MCF7 [1] = experiment: Inhibitory activity against MCF-7 mammary carcinoma cell line; format: functional, cell-based; settings: Homo sapiens
Method in brief: (§2)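 Cells grown in RPMI 1640 with 2 mM L-glutamine and 10% fetal calf serum, 37 °C, 5% CO2. Seeded at 5 × 10³ per well, 24 h adherence, then drug 0.1 nM–100 μM final (n = 8; DMSO stocks, dilutions in medium) for 72 h.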

UO-31 = experiment: Concentration of compound that cause 50% cytotoxicity of UO-31 renal cancer cell line; format: functional; settings: Homo sapiens, read-out: Log LC50 (the source's name) (converted)
U-251 = experiment: Concentration of compound that cause 50% cytotoxicity of U251 CNS cancer cell line; format: functional; settings: Homo sapiens, read-out: Log LC50 (the source's name) (converted); method in brief: as §1
COLO 205 = experiment: Concentration of compound that cause 50% cytotoxicity of COLO 205 colon cancer cell line; format: functional; settings: Homo sapiens, read-out: Log LC50 (the source's name) (converted); method in brief: as §1
MDA-N = experiment: Concentration of compound that cause 50% cytotoxicity of MDA-N breast cancer cell line; format: functional; settings: Homo sapiens, read-out: Log LC50 (the source's name) (converted); method in brief: as §1
HT-29 = experiment: Inhibitory activity against HT-29 colon cancer cell line; format: functional, cell-based; settings: Homo sapiens; method in brief: as §2
A549 = experiment: Concentration of compound that cause 50% cytotoxicity of A549/ATCC non small cell lung cancer cell line; format: functional; settings: Homo sapiens, read-out: Log LC50 (the source's name) (converted); method in brief: as §1
[2] = tested on: Panel NCI-60 (60 carcinoma cell lines); experiment: In vitro mean growth lethal concentration in colon subpanel against 60-cell panel; format: functional; settings: Homo sapiens, read-out: Mean LC50
SNB-75 = experiment: Concentration of compound that cause 50% cytotoxicity of SNB-75 CNS cancer cell line; format: functional; settings: Homo sapiens, read-out: Log LC50 (the source's name) (converted); method in brief: as §1
HL-60 = experiment: Concentration of compound that cause 50% cytotoxicity of HL-60(TB) leukemia cell line; format: functional; settings: Homo sapiens, read-out: Log LC50 (the source's name) (converted); method in brief: as §1
NCI-H322M = experiment: Concentration of compound that cause 50% cytotoxicity of NCI-H322M non small cell lung cancer cell line; format: functional; settings: Homo sapiens, read-out: Log LC50 (the source's name) (converted); method in brief: as §1
786-0 = experiment: Concentration of compound that cause 50% cytotoxicity of 786-0 renal cancer cell line; format: functional; settings: Homo sapiens, read-out: Log LC50 (the source's name) (converted); method in brief: as §1
HOP-62 = experiment: Concentration of compound that cause 50% cytotoxicity of HOP-62 non small cell lung cancer cell line; format: functional; settings: Homo sapiens, read-out: Log LC50 (the source's name) (converted); method in brief: as §1
HCT-116 = experiment: Inhibitory activity against HCT116 colon cancer cell line; format: functional, cell-based; settings: Homo sapiens; method in brief: as §2
EKVX = experiment: Concentration of compound that cause 50% cytotoxicity of EKVX non small cell lung cancer cell line; format: functional; settings: Homo sapiens, read-out: Log LC50 (the source's name) (converted); method in brief: as §1
SW-620 = experiment: In vitro lethal concentration against least sensitive colon SW-620 cell line; format: functional; settings: Homo sapiens, read-out: LC50 (the source's name)
BT-549 = experiment: Concentration of compound that cause 50% cytotoxicity of BT-549 breast cancer cell line; format: functional; settings: Homo sapiens, read-out: Log LC50 (the source's name) (converted); method in brief: as §1
OVCAR-3 = experiment: Concentration of compound that cause 50% cytotoxicity of OVCAR-3 ovarian cancer cell line; format: functional; settings: Homo sapiens, read-out: Log LC50 (the source's name) (converted); method in brief: as §1
OVCAR-8 = experiment: Concentration of compound that cause 50% cytotoxicity of OVCAR-8 ovarian cancer cell line; format: functional; settings: Homo sapiens, read-out: Log LC50 (the source's name) (converted); method in brief: as §1
MOLT-4 = experiment: Concentration of compound that cause 50% cytotoxicity of MOLT-4 leukemia cell line; format: functional; settings: Homo sapiens, read-out: LC50 (the source's name); method in brief: as §1
HOP-92 = experiment: Concentration of compound that cause 50% cytotoxicity of HOP-92 non small cell lung cancer cell line; format: functional; settings: Homo sapiens, read-out: Log LC50 (the source's name) (converted); method in brief: as §1
ACHN [3] = experiment: In vitro lethal concentration against most sensitive ACHN cell line; format: functional; settings: Homo sapiens, read-out: LC50 (the source's name)
HCT-15 = experiment: Concentration of compound that cause 50% cytotoxicity of HCT-15 colon cancer cell line; format: functional; settings: Homo sapiens, read-out: Log LC50 (the source's name) (converted); method in brief: as §1
UACC-257 = experiment: Concentration of compound that cause 50% cytotoxicity of UACC-257 melanoma cell line; format: functional; settings: Homo sapiens, read-out: Log LC50 (the source's name) (converted)
MCF7 [4] = experiment: Concentration of compound that cause 50% cytotoxicity of MCF-7 breast cancer cell line; format: functional; settings: Homo sapiens, read-out: Log LC50 (the source's name) (converted); method in brief: as §1
DU-145 = experiment: Concentration of compound that cause 50% cytotoxicity of DU-145 prostate cancer cell line; format: functional; settings: Homo sapiens, read-out: Log LC50 (the source's name) (converted); method in brief: as §1
SK-MEL-28 = experiment: Concentration of compound that cause 50% cytotoxicity of SK-MEL-28 melanoma cell line; format: functional; settings: Homo sapiens, read-out: Log LC50 (the source's name) (converted); method in brief: as §1
ACHN [5] = experiment: Concentration of compound that cause 50% cytotoxicity of ACHN renal cancer cell line; format: functional; settings: Homo sapiens, read-out: Log LC50 (the source's name) (converted); method in brief: as §1

`O=C1C=CC(O)(c2nc3ccccc3s2)C=C1` was tested, and the CC50 (SF-295) was 4.68 µM, the CC50 (LOX IMVI) was 3.8 µM and the CC50 (NCI-H226) was 23.4 µM. The CC50 (CAKI-1) was 1.35 µM, the pIC50 (MCF7 [1]) was 6.46 and the CC50 (UO-31) was 0.955 µM. For the same compound, the CC50 (U-251) was 2.57 µM, the CC50 (COLO 205) was 5.13 µM and the CC50 (MDA-N) was 1 µM. It also gave a pIC50 (HT-29) of 6.42, a CC50 (A549) of 43.7 µM and a CC50 [2] of 1.76 µM. The CC50 (SNB-75) was 4.68 µM, the CC50 (HL-60) was 0.741 µM and the CC50 (NCI-H322M) was 23.4 µM. The CC50 (786-0) was 1.05 µM, the CC50 (HOP-62) was 12.6 µM and the pIC50 (HCT-116) was 7.40. The CC50 (EKVX) was 5.75 µM, the CC50 (SW-620) was over 100 µM and the CC50 (BT-549) was 4.79 µM. It also gave a CC50 (OVCAR-3) of 2.88 µM, a CC50 (OVCAR-8) of 5.01 µM and a CC50 (MOLT-4) of over 4 µM. For the same compound, the CC50 (HOP-92) was 3.72 µM, the CC50 (ACHN [3]) was 0.69 µM and the CC50 (HCT-15) was 2.45 µM. The CC50 (UACC-257) was 9.77 µM, the CC50 (MCF7 [4]) was 4.07 µM and the CC50 (DU-145) was 3.39 µM. The CC50 (SK-MEL-28) was 2.51 µM and the CC50 (ACHN [5]) was 2.75 µM.
